Laboratory results: ChEMBL document CHEMBL1127011, “Structure-activity relationship of glycine betaine analogs on osmotolerance of enteric bacteria” (1993)

Legend:
Type in all cases: functional
Escherichia coli [1] = assay: Maximum NaCl molar concentration that showed 50% bacterial growth in Escherichia coli ATCC 25922 at MM+0.1 mmol GB (Glycine Betaine)
Procedure, shortened: (§1)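 Single colony from MacConkey agar subcultured overnight in minimal medium at 37 °C. Inoculum: 1:200 dilution of 0.5 McFarland standard (~5 × 10^5 cfu/mL final) into minimal medium with NaCl 0.1–1 M in 0.1 M steps. Test compound 0.1 mM, alone or with GB or Chol 0.1 mM. OD600 read at 48 h. Endpoint is highest NaCl giving ≥50% growth versus full-growth tubes. Mean of three ±SD.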

Escherichia coli [2] = assay: Maximum NaCl molar concentration that showed 50% bacterial growth in Escherichia coli 31 at MM+0.1 mmol Choline; procedure, shortened: as §1
Escherichia coli [3] = assay: Maximum NaCl molar concentration that showed 50% bacterial growth in Escherichia coli ATCC 25922 at MM+0.1 mmol Choline; procedure, shortened: as §1
Escherichia coli [4] = assay: Maximum NaCl molar concentration that showed 50% bacterial growth in Escherichia coli K10 at MM+0.1 mmol GB (Glycine Betaine); procedure, shortened: as §1
Escherichia coli [5] = assay: Maximum NaCl molar concentration that showed 50% bacterial growth in Escherichia coli ATCC 25922 at minimum media (MM); procedure, shortened: as §1
Escherichia coli [6] = assay: Maximum NaCl molar concentration that showed 50% bacterial growth in Escherichia coli K10 at minimum media (MM); procedure, shortened: as §1
Escherichia coli [7] = assay: Maximum NaCl molar concentration that showed 50% bacterial growth in Escherichia coli 31 at minimum media (MM); procedure, shortened: as §1
Escherichia coli [8] = assay: Maximum NaCl molar concentration that showed 50% bacterial growth in Escherichia coli 31 at MM+0.1 mmol GB (Glycine Betaine); procedure, shortened: as §1
Escherichia coli [9] = assay: Maximum NaCl molar concentration that showed 50% bacterial growth in Escherichia coli K10 at MM+0.1 mmol Choline; procedure, shortened: as §1

SMILES | Max salt tolerance (Escherichia coli [1]) | Max salt tolerance (Escherichia coli [2]) | Max salt tolerance (Escherichia coli [3]) | Max salt tolerance (Escherichia coli [4]) | Max salt tolerance (Escherichia coli [5]) | Max salt tolerance (Escherichia coli [6]) | Max salt tolerance (Escherichia coli [7]) | Max salt tolerance (Escherichia coli [8]) | Max salt tolerance (Escherichia coli [9])
C[N+](C)(C)CC(=O)NS(=O)(=O)c1ccc(N)cc1.[Cl-] | 0.83 | 0.9 | 0.8 | 0.9 | 0.5 | 0.56 | 0.73 | 0.9 | 0.86
C[N+]1(CS(=O)(=O)[O-])CCCCC1 | 0.86 | 0.88 | 0.2 | 0.9 | 0.13 | 0.35 | 0.43 | 0.93 | 0.5
C[N+]1(CS(=O)(=O)[O-])CCCC1 | 0.87 | 0.86 | 0.2 | 0.97 | 0.13 | 0.5 | 0.7 | 0.93 | 0.6
C[N+](C)(C)CS(=O)(=O)[O-] | 0.86 | 0.9 | 0.33 | 0.93 | 0.27 | 0.83 | 0.83 | 0.9 | 0.9
Br.C[N+](C)(C)CC(=O)[N-]S(=O)(=O)c1ccc(NC(=O)CBr)cc1 | 0.86 | 0.8 | 0.8 | 0.86 | 0.1 | 0.3 | 0.63 | 0.9 | 0.8
C[N+](C)(C)CC(=O)Nc1ccc(S(=O)(=O)NC(=O)C[N+](C)(C)C)cc1.[Cl-].[Cl-] | 0.83 | 0.9 | 0.8 | 0.9 | 0.5 | 0.56 | 0.73 | 0.9 | 0.86
C[N+](C)(C)CC(=O)[N-]S(=O)(=O)c1ccc(NC(=O)CCl)cc1 | 0.86 | 0.8 | 0.8 | 0.86 | 0.1 | 0.3 | 0.63 | 0.9 | 0.8
CCC(=O)Nc1ccc(S(=O)(=O)[N-]C(=O)C[N+](C)(C)C)cc1 | 0.86 | 0.8 | 0.8 | 0.9 | 0.4 | 0.57 | 0.7 | 0.9 | 0.83
C[N+](C)(C)CC(=O)Nc1ccc(S(N)(=O)=O)cc1.[Cl-] | 0.83 | 0.9 | 0.8 | 0.9 | 0.5 | 0.56 | 0.73 | 0.9 | 0.86
CC(=O)Nc1ccc(S(=O)(=O)[N-]C(=O)C[N+](C)(C)C)cc1 | 0.86 | 0.8 | 0.8 | 0.9 | 0.4 | 0.57 | 0.7 | 0.9 | 0.83
C[N+](C)(C)CP(=O)([O-])O [HYDROGEN (TRIMETHYLAMMONIO)METHYLPHOSPHONATE] | 0.8 | 0.83 | 0.77 | 0.87 | 0.33 | 0.4 | 0.6 | 0.9 | 0.77
C[N+](C)(C)CC(=O)[N-]S(=O)(=O)c1ccc(NC(=O)CI)cc1 | 0.86 | 0.8 | 0.8 | 0.86 | 0.1 | 0.3 | 0.63 | 0.9 | 0.8
C[N+]1(CS(=O)(=O)[O-])CCOCC1 | 0.83 | 0.9 | 0.23 | 0.97 | 0.2 | 0.63 | 0.77 | 0.97 | 0.87
C[N+](C)(C)CC(=O)[N-]S(=O)(=O)c1ccccc1 | 0.83 | 0.9 | 0.8 | 0.9 | 0.5 | 0.56 | 0.73 | 0.9 | 0.86
